# Read-outs that look alike come from different tables or passages of the source. Marks after values point to notes of the source that are not given here.
# Legend:
# [1] = Plasma etelcalcetide pharmacokinetics, single-dose study; assay type: in vivo, human (Japanese hemodialysis patients with SHPT); conditions: human, iv
# In short: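 Japanese hemodialysis patients (≥20 y) with SHPT, iPTH ≥ 300 pg/ml and cCa ≥ 9.0 mg/dl, randomized 2:1 to drug or placebo in cohorts of 6. A single i.v. injection (5, 10 or 20 mg) was given via the venous blood line after dialysis. Plasma drug was measured by LC/MS/MS. Cmax and AUClast (to the last quantifiable point before the next hemodialysis) were derived per subject by noncompartmental analysis and reported as mean ± SD.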
# [2] = cited from earlier work
# [3] = Safety and tolerability, multiple-dose study; assay type: in vivo, human (Japanese hemodialysis patients with SHPT)
# In short: (§1)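 Safety was assessed descriptively from AEs, vital signs, clinical laboratory tests and 12-lead ECGs (centrally analyzed, QTc by Fridericia). Anti-drug antibodies were measured by validated ELISA. Hypocalcemia was defined as cCa < 7.5 mg/dl. Dosing was a single i.v. injection after dialysis (5, 10 or 20 mg), or 2.5 or 5 mg i.v. three times weekly for 4 weeks. Each dose cohort started only after the earlier cohorts met the safety criteria.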
# [4] = test system: serum albumin-corrected calcium (cCa); assay: Serum cCa change, multiple-dose study; assay type: in vivo, human (Japanese hemodialysis patients with SHPT); conditions: mean ± SD
# In short: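 Randomized, double-blind, placebo-controlled, 16 centres. Patients: ≥20 y, hemodialysis 3×/week ≥90 days, iPTH ≥ 300 pg/ml, cCa ≥ 9.0 mg/dl, dialysate Ca ≥2.25 mEq/l. Blood taken before each dialysis; follow-up to day 55. Serum cCa measured centrally; percent change from baseline at day 55 or withdrawal.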
# [5] = Antibodies against etelcalcetide, ELISA; assay type: in vivo, human (Japanese hemodialysis patients with SHPT); conditions: validated ELISA
# [6] = test system: serum albumin-corrected calcium (cCa); assay: Serum cCa change, single-dose study; assay type: in vivo, human (Japanese hemodialysis patients with SHPT); conditions: mean ± SD, n = 4
# In short: (§2)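 Japanese hemodialysis patients with SHPT received a single 5, 10 or 20 mg i.v. injection, or placebo, via the venous blood line after dialysis. Active groups had n = 4; placebo was pooled across cohorts. Serum iPTH, albumin-corrected Ca and P were measured by a central laboratory. Data are percent change from baseline over time, with mean maximum change from baseline, reported descriptively as mean ± SD.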
# [7] = Safety and tolerability, single-dose study; assay type: in vivo, human (Japanese hemodialysis patients with SHPT)
# In short: as §1
# [8] = test system: serum intact parathyroid hormone (iPTH); assay: Serum iPTH change, multiple-dose study; assay type: in vivo, human (Japanese hemodialysis patients with SHPT); conditions: mean ± SD; for serum iPTH, percent change 30 minutes after injection / serum iPTH, percent change from baseline on day 3: multiple-dose study; for serum iPTH, percent change 30 minutes after injection: first injection, n = 8
# In short: (§3)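 Blood was drawn before each dialysis, plus serial samples after the day 1 and day 27 injections. Serum iPTH, BAP, TRACP-5b and FGF23 were measured centrally. Data are percent change from baseline, mean ± SD.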
# [9] = Plasma etelcalcetide pharmacokinetics, multiple-dose study; assay type: in vivo, human (Japanese hemodialysis patients with SHPT); conditions: for AUC(0-t) / Cmax: human, plasma, iv; for AUC(0-t): AUClast
# In short: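 Two cohorts of 11 hemodialysis patients with SHPT, randomized 8:3 to drug or placebo. Plasma drug was measured by LC/MS/MS, with samples taken before each dialysis. Per-subject noncompartmental Cmax and AUClast were compared for the day 1 and day 27 injections. Values are geometric mean (95% CI).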
# [10] = test system: serum P; assay: Serum phosphorus change; assay type: in vivo, human (Japanese hemodialysis patients with SHPT); conditions: for serum P, percent change from the baseline at the end of the treatment or withdrawal: mean ± SD
# [11] = test system: serum intact parathyroid hormone (iPTH); assay: Serum iPTH change, single-dose study; assay type: in vivo, human (Japanese hemodialysis patients with SHPT); conditions: for serum iPTH, mean maximum change from the baseline: mean ± SD, n = 4
# In short: as §2
# [12] = test system: BAP, TRACP-5b, FGF23 serum levels; assay: Serum BAP, TRACP-5b and FGF23, multiple-dose study; assay type: in vivo, human (Japanese hemodialysis patients with SHPT)
# In short: as §3
# [13] = 2.5 mg i.v. 3 times weekly for 4 weeks
# [14] = 5 mg i.v. 3 times weekly for 4 weeks
# [15] = M1, 2.5 mg, n = 7, geometric mean (95% confidence interval)
# [16] = M2, 5 mg, n = 8, geometric mean (95% confidence interval)
# [17] = 2.5 mg, M1, 2.5 mg i.v. 3 times weekly for 4 weeks, day 1 (first administration), n = 8, mean ± SD
# [18] = 5 mg, M2, 5 mg i.v. 3 times weekly for 4 weeks, day 1, n = 8, mean ± SD
# [19] = 5 mg, M2, 5 mg i.v. 3 times weekly for 4 weeks, day 27, n = 8, mean ± SD
compound,measurement,setting,value
"CC(=O)N[C@H](CSSC[C@H](N)C(=O)O)C(=O)N[C@H](C)C(=O)N[C@H](CCCNC(=N)N)C(=O)N[C@H](CCCNC(=N)N)C(=O)N[C@H](CCCNC(=N)N)C(=O)N[C@H](C)C(=O)N[C@H](CCCNC(=N)N)C(N)=O [etelcalcetide, Etelcalcetide]",AUC(0-t),[1]; 5 mg,1110 ± 360 ng·h/mL
same,Cmax,[1]; 5 mg,236 ± 89 ng/mL
same,AUC(0-t),[1]; 10 mg,2550 ± 110 ng·h/mL
same,Cmax,[1]; 10 mg,589 ± 88 ng/mL
same,AUC(0-t),[1]; 20 mg,5460 ± 680 ng·h/mL
same,Cmax,[1]; 20 mg,999 ± 135 ng/mL
same,tolerability,"[2]; 3-times-weekly 5- and 10-mg doses for 4 weeks, non-Japanese patients",tolerable
same,tolerability,"[2]; single i.v. injection at 5 to 60 mg, non-Japanese SHPT patients",tolerable
same,tolerability,"[2]; single injection of 5 mg, healthy Japanese subjects, ref unpublished data",tolerable
same,patients with AEs,"[3]; 2.5 mg i.v. 3 times weekly for 4 weeks, 7 patients of 8",87.5%
same,serious AE,"[3]; 2.5 mg i.v. 3 times weekly, relationship to treatment not ruled out",cardiopulmonary arrest
same,serious AE,[3]; 5 mg i.v. 3 times weekly,no serious AE was reported
same,patients with AEs,"[3]; 5 mg i.v. 3 times weekly for 4 weeks, 3 patients of 8",37.5%
same,deaths,[3]; multiple-dose study,No deaths occurred
same,hypocalcemia with serum cCa < 7.5 mg/dl,"[3]; multiple-dose study, 2.5 or 5 mg i.v. 3 times weekly for 4 weeks",No patients experienced hypocalcemia
same,"serum cCa, mean percent change from the baseline at the end of the study or at withdrawal",[4]; [13],−7.05% ± 4.60%
same,"serum cCa, mean percent change from the baseline at the end of the study or at withdrawal",[4]; [14],−12.75% ± 4.88%
same,antietelcalcetide antibodies,[5]; multiple-dose study,No antietelcalcetide antibodies were detected
same,antietelcalcetide antibodies,[5]; single-dose study,No antietelcalcetide antibodies were detected
same,"serum cCa, mean maximum change from the baseline",[6]; single i.v. 5 mg,−7.26% ± 3.48%
same,"serum cCa, mean maximum change from the baseline",[6]; single i.v. 10 mg,−6.79% ± 5.86%
same,"serum cCa, mean maximum change from the baseline",[6]; single i.v. 20 mg,−14.26% ± 6.01%
same,patients with AEs,"[7]; single i.v. 10 mg, 1 patient of 4 (APTT), considered unrelated to treatment",25.0%
same,hypocalcemia with cCa < 7.5 mg/dl,"[7]; single i.v. 5, 10 or 20 mg",No patients developed hypocalcemia
same,deaths or serious adverse events,"[7]; single-dose study, 5, 10 or 20 mg i.v.",No deaths or serious adverse events (AEs) were reported
same,"serum iPTH, percent change from the baseline at the end of the study or at study withdrawal",[8]; [13],−26.25% ± 26.94%
same,"serum iPTH, percent change from the baseline at the end of the study or at study withdrawal",[8]; [14],−45.65% ± 20.06%
same,"serum iPTH, percent change 30 minutes after injection",[8]; 2.5 mg i.v.,−41.65% ± 19.36%
same,"serum iPTH, percent change from baseline on day 3",[8]; 2.5 mg i.v.,−24.25% ± 13.36%
same,"serum iPTH, percent change 30 minutes after injection",[8]; 5 mg i.v.,−58.60% ± 6.47%
same,"serum iPTH, percent change from baseline on day 3",[8]; 5 mg i.v.,−32.64% ± 18.20%
same,AUClast ratio day 27/day 1,[9]; [15],3.05 (2.91–3.19) ^c
same,Cmax ratio day 27/day 1,[9]; [15],1.18 (0.86–1.62) ^c
same,AUClast ratio day 27/day 1,[9]; [16],3.20 (2.87–3.57) ^c
same,Cmax ratio day 27/day 1,[9]; [16],1.09 (0.90–1.32) ^c
same,AUC(0-t),[9]; [17],600 ± 133 ng·h/mL
same,AUC(0-t),"[9]; 2.5 mg, M1, 2.5 mg i.v. 3 times weekly for 4 weeks, day 27 (last administration), n = 7, mean ± SD",1830 ± 380 ng·h/mL
same,Cmax,[9]; [17],151 ± 56 ng/mL
same,AUC(0-t),[9]; [18],1200 ± 560 ng·h/mL
same,AUC(0-t),[9]; [19],3860 ± 1840 ng·h/mL
same,Cmax,[9]; [18],315 ± 89 ng/mL
same,Cmax,[9]; [19],356 ± 143 ng/mL
same,Cmax at week 4 relative to the initial dose,[9]; multiple-dose study,≤ 1.18 times
same,mean AUClast following day 27 injection relative to day 1 injection,"[9]; multiple-dose study, discussion",approximately 3 times
same,"serum P, percent change from the baseline at the end of the treatment or withdrawal",[10]; [13],−14.68% ± 13.38%
same,"serum P, percent change from the baseline at the end of the treatment or withdrawal",[10]; [14],−13.79% ± 18.18%
same,serum P versus placebo,"[10]; single-dose study, from 4 hours to day 4",remained lower
same,"serum iPTH, mean maximum change from the baseline",[11]; single i.v. 5 mg,−50.43% ± 12.63%
same,"serum iPTH, mean maximum change from the baseline",[11]; single i.v. 10 mg,−69.26% ± 11.35%
same,"serum iPTH, percent change from the baseline","[11]; single i.v. 20 mg, at 56 hours",approximately −30%
same,serum FGF23,[12]; day 29,tended to decrease
same,serum BAP before hemodialysis,"[12]; day 29, etelcalcetide groups",remained unchanged
same,serum TRACP-5b,"[12]; day 29, etelcalcetide groups",a trend toward decreases
same,serum FGF23,[12]; day 55,a trend toward a return to baseline levels
same,serum BAP before hemodialysis,"[12]; day 55, etelcalcetide groups",trends toward decreases
same,serum TRACP-5b,"[12]; day 55, etelcalcetide groups",a return to baseline

# Source: paper PMC5678849 (Kidney International Reports, 2017)
